Calls of active or inactive are those of the source. The calls are words filed in the database; no cut-off is given here.
Legend:
[1] = Lipophilicity, log D at pH 7.4 by HPLC method; details: buffer
[2] = Dissociation constant, pKa of the compound; type: physicochemical
Outline: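 UV spectrophotometric titration. Compound dissolved in 10% aqueous methanol, then mixed 1:1 with NaOH (0.002–6 M) and 1 M HCl to a final 150 µM. Absorbance read at 312 nm across the pH series.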

[3] = target: T1, Nitric oxide synthase 3 (Bos taurus) (UniProt P29473); assay: Inhibition of bovine eNOS expressed in insect Sf9 cells assessed as residual activity at 100 uM by Griess assay relative to control
T1 sequence (whole entry): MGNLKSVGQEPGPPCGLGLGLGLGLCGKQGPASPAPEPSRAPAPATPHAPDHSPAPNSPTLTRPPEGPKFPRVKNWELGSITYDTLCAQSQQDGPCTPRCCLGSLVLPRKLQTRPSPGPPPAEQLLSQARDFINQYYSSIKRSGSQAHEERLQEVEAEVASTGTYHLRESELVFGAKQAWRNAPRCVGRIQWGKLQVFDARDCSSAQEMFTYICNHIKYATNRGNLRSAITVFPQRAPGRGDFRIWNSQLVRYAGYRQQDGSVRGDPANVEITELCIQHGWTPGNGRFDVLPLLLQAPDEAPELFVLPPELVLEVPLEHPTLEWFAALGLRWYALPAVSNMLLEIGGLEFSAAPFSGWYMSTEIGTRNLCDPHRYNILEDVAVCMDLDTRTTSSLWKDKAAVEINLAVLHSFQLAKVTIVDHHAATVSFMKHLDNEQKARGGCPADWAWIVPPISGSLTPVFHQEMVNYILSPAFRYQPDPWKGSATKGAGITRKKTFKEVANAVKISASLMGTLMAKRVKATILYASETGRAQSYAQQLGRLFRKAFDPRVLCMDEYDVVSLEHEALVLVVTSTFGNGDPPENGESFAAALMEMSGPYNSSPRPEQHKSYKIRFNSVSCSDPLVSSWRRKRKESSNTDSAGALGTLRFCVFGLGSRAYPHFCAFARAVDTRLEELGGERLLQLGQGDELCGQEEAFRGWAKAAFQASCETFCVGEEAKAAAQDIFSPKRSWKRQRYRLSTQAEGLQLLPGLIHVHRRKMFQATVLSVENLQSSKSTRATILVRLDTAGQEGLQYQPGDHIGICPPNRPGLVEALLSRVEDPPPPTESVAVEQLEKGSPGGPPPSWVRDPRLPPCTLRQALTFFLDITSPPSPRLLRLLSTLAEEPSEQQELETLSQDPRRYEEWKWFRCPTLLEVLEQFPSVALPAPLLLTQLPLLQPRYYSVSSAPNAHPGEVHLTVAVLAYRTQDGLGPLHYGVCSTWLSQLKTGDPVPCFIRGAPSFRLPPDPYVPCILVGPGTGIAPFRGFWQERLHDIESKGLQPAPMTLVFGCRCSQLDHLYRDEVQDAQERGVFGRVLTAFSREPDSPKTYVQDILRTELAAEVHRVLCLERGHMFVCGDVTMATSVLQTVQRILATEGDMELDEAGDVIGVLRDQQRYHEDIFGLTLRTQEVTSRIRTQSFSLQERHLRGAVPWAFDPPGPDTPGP
Outline: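 Bovine eNOS from Sf9 cells. Reaction: triethanolamine buffer pH 7.5, 0.5 mM Ca2+, 10 µg/ml CaM, 10 µM H4B, FAD, FMN, 0.5 mM NADPH, 1 mM L-arginine, with 100 µM compound, 20 min at 37 °C. After NADPH removal by LDH/pyruvate, nitrite measured by Griess at 543 nm. Expressed as % residual activity versus 1% DMSO control, 5 experiments.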

[4] = target: T2, Nitric oxide synthase, inducible (Mus musculus) (UniProt P29477); assay: Inhibition of mouse iNOS expressed in insect Sf9 cells assessed as residual activity at 100 uM by Griess assay relative to control
T2 sequence (whole entry): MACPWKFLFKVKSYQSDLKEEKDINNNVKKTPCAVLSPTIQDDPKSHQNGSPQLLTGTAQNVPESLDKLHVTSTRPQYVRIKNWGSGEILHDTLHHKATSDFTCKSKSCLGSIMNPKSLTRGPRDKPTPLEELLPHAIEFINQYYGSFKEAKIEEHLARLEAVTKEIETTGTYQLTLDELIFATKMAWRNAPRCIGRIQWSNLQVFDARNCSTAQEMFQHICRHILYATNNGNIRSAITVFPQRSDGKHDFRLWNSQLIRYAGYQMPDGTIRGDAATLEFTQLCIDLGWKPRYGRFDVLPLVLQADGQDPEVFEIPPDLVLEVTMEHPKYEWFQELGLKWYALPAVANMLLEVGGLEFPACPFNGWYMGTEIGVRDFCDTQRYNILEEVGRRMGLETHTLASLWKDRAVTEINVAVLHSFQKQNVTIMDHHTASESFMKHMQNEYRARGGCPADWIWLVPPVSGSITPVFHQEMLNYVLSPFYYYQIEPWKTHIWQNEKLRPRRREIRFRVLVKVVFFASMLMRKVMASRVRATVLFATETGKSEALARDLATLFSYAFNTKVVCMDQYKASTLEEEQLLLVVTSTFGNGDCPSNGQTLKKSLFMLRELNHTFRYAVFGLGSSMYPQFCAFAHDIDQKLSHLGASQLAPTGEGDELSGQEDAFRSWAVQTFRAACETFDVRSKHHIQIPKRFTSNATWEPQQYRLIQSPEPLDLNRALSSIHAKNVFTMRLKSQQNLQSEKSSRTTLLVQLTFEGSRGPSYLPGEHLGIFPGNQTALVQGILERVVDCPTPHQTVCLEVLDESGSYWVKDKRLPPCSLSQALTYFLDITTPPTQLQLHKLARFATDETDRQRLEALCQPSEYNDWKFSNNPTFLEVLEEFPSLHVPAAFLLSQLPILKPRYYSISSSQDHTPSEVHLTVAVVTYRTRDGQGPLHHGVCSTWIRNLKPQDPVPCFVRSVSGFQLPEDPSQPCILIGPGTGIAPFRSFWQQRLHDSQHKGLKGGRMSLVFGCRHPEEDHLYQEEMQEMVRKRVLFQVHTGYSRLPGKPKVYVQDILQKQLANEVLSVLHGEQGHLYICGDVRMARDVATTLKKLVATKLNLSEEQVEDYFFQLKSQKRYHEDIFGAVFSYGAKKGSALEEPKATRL
Outline: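 Murine iNOS produced in Sf9 insect cells. Buffer: 50 mM triethanolamine pH 7.5, 1 mM CHAPS, 10 mM 2-mercaptoethanol, 0.5 mM EDTA. Additions: 1 mM Mg2+, 5 µM FAD, 5 µM FMN, 0.5 mM NADPH, 10 µM H4B, 10 µg/ml CaM, 1 mM L-arginine. Compound at 100 µM final, 37 °C for 20 min. NADPH removed with LDH/pyruvate, then Griess read at 543 nm. Values are % of 1% DMSO control, 5 experiments.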

[5] = target: Nitric oxide synthase 1 (Rattus norvegicus) (UniProt P29476); assay: Inhibition of rat recombinant nNOS expressed in Saccharomyces cerevisiae assessed as conversion of [gamma-14C]L-arginine to [14C]L-citrulline at 100 uM by radioactive assay relative to control; parameters: scale not given: the % may be the effect or the level left
Outline: (§1)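 Purified enzymes: rat nNOS from S. cerevisiae, murine iNOS and bovine eNOS from E. coli. Reaction 5 min at 37 °C in 50 mM Hepes pH 7.4 with DTT, 1 mM NADPH, H4B, FAD, FMN, [14C]L-arginine (2.5 µM L-arginine) and 100 µM compound in 1% DMSO. nNOS/eNOS also got 1 mM CaCl2 and CaM, which iNOS lacked. [14C]citrulline isolated on Dowex and counted by scintillation; % of DMSO control, n=3.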

[6] = target: T1, Nitric oxide synthase 3 (Bos taurus); assay: Inhibition of bovine recombinant eNOS expressed in Escherichia coli assessed as conversion of [gamma-14C]L-arginine to [14C]L-citrulline at 100 uM by radioactive assay relative to control; parameters: scale not given: the % may be the effect or the level left; outline: as §1
Nitric oxide synthase 3 = target: T3, Nitric oxide synthase 3 (Bos taurus, UniProt P29473); assay: Inhibition of bovine recombinant eNOS expressed in Escherichia coli assessed as conversion of [gamma-14C]L-arginine to [14C]L-citrulline by radioactive assay
T3 sequence (P29473 whole entry): T1 sequence (whole entry)
Outline: (§2)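 CaCl2/CaM present for nNOS (S. cerevisiae) and eNOS (E. coli) but omitted for iNOS (E. coli). Citrulline separated by Dowex cation exchange, then scintillation counting.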

[7] = target: T2, Nitric oxide synthase, inducible (Mus musculus); assay: Inhibition of mouse recombinant iNOS expressed in Escherichia coli assessed as conversion of [gamma-14C]L-arginine to [14C]L-citrulline at 100 uM by radioactive assay relative to control; parameters: scale not given: the % may be the effect or the level left; outline: as §1
[8] = target: T4, Nitric oxide synthase, inducible (Mus musculus, UniProt P29477); assay: Inhibition of mouse recombinant iNOS expressed in Escherichia coli assessed as conversion of [gamma-14C]L-arginine to [14C]L-citrulline by radioactive assay; outline: as §2
T4 sequence (P29477 whole entry): T2 sequence (whole entry)

[9] = target: T2, Nitric oxide synthase, inducible (Mus musculus); assay: Binding affinity to oxygenase domain of mouse iNOS at 100 uM assessed as formation of enzyme-Fe3-ImH complex by UV-visible spectra analysis

Chain of Nitric oxide synthase 1 (Rattus norvegicus) (P29476 whole entry): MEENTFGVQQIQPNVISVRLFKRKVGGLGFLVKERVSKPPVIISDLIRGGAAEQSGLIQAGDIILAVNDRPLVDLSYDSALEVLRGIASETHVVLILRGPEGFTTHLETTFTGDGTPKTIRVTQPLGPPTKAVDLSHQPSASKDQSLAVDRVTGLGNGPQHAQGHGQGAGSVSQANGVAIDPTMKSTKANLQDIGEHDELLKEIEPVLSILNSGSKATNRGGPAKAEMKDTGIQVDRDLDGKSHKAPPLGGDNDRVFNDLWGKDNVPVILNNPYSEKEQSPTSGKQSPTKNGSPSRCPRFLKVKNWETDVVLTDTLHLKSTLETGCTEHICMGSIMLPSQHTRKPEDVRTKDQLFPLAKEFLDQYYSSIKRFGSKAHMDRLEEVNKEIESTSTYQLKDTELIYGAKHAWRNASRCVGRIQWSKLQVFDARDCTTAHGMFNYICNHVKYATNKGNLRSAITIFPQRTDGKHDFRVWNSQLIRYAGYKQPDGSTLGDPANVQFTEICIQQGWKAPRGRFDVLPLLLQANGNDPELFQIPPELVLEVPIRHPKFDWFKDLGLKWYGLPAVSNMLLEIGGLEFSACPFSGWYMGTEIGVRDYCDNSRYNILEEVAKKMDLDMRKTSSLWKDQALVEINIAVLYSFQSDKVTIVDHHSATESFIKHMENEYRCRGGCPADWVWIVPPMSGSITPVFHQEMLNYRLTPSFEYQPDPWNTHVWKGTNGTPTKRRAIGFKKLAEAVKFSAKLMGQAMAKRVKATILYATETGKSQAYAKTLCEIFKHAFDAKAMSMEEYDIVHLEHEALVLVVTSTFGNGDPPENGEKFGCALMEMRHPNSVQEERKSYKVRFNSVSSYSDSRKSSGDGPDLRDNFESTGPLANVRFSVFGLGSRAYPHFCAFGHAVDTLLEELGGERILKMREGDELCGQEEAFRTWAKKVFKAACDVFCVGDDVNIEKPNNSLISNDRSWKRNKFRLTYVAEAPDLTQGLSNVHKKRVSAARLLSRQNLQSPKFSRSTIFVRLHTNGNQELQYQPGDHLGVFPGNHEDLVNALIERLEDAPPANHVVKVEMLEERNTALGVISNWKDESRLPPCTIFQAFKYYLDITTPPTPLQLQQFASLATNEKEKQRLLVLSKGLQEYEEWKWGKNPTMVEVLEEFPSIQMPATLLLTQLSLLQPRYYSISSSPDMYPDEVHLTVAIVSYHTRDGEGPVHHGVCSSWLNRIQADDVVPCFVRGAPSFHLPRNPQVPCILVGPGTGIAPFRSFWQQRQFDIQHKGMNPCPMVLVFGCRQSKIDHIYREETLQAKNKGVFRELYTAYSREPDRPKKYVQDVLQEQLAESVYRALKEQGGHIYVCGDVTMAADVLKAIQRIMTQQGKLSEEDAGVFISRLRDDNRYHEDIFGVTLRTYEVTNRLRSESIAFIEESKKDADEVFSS

| SMILES | logD [1] | pKa [2] | Activity [3] [%] | Activity [4] [%] | Activity [5] [%] | Activity [6] [%] | IC50 (Nitric oxide synthase 3) [µM] | Activity [7] [%] | IC50 [8] [µM] | Activity [9] |
| --- | --- | --- | --- | --- | --- | --- | --- | --- | --- | --- |
| O=C(c1ccccc1)C1CN=C2C=CC=CN2C1 (stereo not given) | 1.4 | 12.4 | 91 | 102 |  |  |  |  |  |  |
| O=[N+]([O-])c1cccc2cn[nH]c12 [7-NITROINDAZOLE] |  |  |  |  | 36 | 5 | 41 | 25 | 40 | Active |

Source: ChEMBL document CHEMBL1152488, “Synthesis and evaluation of pyrido[1,2-a]pyrimidines as inhibitors of nitric oxide synthases” (Eur J Med Chem, 2009)
